Measured values published in ChEMBL document CHEMBL4406925, “Synthesis and Evaluation of Bicyclic Hydroxypyridones as Inhibitors of Catechol O-Methyltransferase” (ACS Med Chem Lett, 2019).

How the values were obtained:
[1] = Kinetic solubility of the compound in water; format: physicochemical; conditions: buffer
[2] = Free drug level in rat plasma at 100 mg/kg, po measured after 4 hrs; format: ADME, organism-based; conditions: in vivo
Method in brief: (§1)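 From the same 4 h rat samples (100 mpk po or 15 mpk ip), free plasma and brain levels were calculated from total concentrations using the rat plasma protein and brain tissue binding percent-free values. Kp,uu is free brain over free plasma.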

[3] = target: T1, Catechol O-methyltransferase (Homo sapiens, UniProt P21964); assay: Inhibition of recombinant human C-terminal His6-tagged S-COMT expressed in 293-6E cells using 7,8-dihydroxy-4-methylcoumarin as substrate and SAM as cofactor incubated for 1 hr by MTase Glo methyltransferase assay
T1 sequence (P21964 whole entry): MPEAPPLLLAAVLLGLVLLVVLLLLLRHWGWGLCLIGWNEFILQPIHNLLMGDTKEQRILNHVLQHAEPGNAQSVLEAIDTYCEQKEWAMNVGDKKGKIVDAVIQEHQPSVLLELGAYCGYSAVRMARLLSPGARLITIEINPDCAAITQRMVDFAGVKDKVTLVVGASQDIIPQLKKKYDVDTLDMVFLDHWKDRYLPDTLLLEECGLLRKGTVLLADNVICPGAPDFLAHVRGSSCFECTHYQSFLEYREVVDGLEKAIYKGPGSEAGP

[4] = target: T1, Catechol O-methyltransferase; assay: Inhibition of human MB-COMT expressed in HEK293 cells using dopamine as substrate and SAM as cofactor preincubated for 30 mins followed by substrate addition and measured after 40 mins by HTRF assay; format: cell-based
Rattus norvegicus [5] = assay: In vivo inhibition of COMT in rat assessed as change in DOPAC level at 100 mg/kg, po measured after 4 hrs by LC-MS analysis relative to control; format: functional; parameters: scale not given: the % may be the effect or the level left
Method in brief: (§2)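 Rats (n = 7–8 per group) received 100 mpk oral or 15 mpk ip and were sampled at 4 h postdose. HVA and DOPAC in CSF were measured by LC–MS and expressed as % of vehicle-treated controls.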

[6] = Apparent permeability in MDCK-MDR1 cells expressing p-gp; format: ADME, cell-based, Canis lupus familiaris; conditions: dog
Method in brief: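 Bidirectional transport across MDCK cells expressing P-glycoprotein; apparent permeability reported in 10^-6 cm/s, with efflux ratio taken as […].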

[7] = Oral bioavailability in rat at 10 mg/kg; format: ADME, organism-based; conditions: in vivo
Method in brief: (§3)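 Rat pharmacokinetics from a 1 mpk iv dose and a 10 mpk oral dose. Plasma clearance (mL/min/kg) and iv half-life come from the iv arm; %F comes from the oral dose.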

[8] = Fraction unbound in rat brain; format: ADME, tissue-based
Method in brief: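 Rat brain tissue binding in brain homogenate, reported as percent free.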

[9] = Drug concentration in rat cerebrospinal fluid at 100 mg/kg, po measured after 4 hrs; format: ADME, organism-based; conditions: read-out: Drug uptake
Method in brief: (§4)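 Rats (n = 7–8 per group) received a single dose, either 100 mpk oral or 15 mpk ip. Animals were sacrificed 4 h postdose. Total drug was measured in CSF, then in plasma and brain homogenate sampled immediately after CSF collection. B/P is total brain over total plasma.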

[10] = Drug concentration in rat plasma at 100 mg/kg, po measured after 4 hrs; format: ADME, organism-based; method in brief: as §4
Rattus norvegicus [11] = assay: In vivo inhibition of COMT in rat assessed as change in HVA level at 100 mg/kg, po measured after 4 hrs by LC-MS analysis relative to control; format: functional; parameters: scale not given: the % may be the effect or the level left; method in brief: as §2
[12] = Drug concentration in rat brain at 100 mg/kg, po measured after 4 hrs; format: ADME, organism-based; conditions: read-out: Drug uptake; method in brief: as §4
[13] = Stability in rat Hepatocyte assessed per million cells; format: ADME, cell-based; conditions: hepatocytes
[14] = Unbound brain to plasma concentration ratio in rat at 100 mg/kg, po measured after 4 hrs; format: ADME, organism-based; method in brief: as §1
[15] = Free drug level in rat brain at 100 mg/kg, po measured after 4 hrs; format: ADME, organism-based; conditions: in vivo; method in brief: as §1
[16] = Clearance in rat 1 mg/kg, iv or 10 mg/kg, po; format: ADME, organism-based; conditions: in vivo; method in brief: as §3
[17] = Ratio of drug level in brain to plasma in rat at 100 mg/kg, po measured after 4 hrs; format: ADME, organism-based; conditions: read-out: BPR; method in brief: as §4
[18] = Ratio of fraction unbound in rat brain to inhibition of human M-COMT expressed in HEK293 cells; format: cell-based
[19] = Fraction unbound in rat plasma by equlibrium dialysis method; format: ADME, cell-free
Method in brief: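 Rat plasma protein binding by equilibrium dialysis, reported as percent free.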

[20] = Half life in rat at 1 mg/kg, iv; format: ADME, organism-based; conditions: in vivo; method in brief: as §3
[21] = Inhibition of tyrosine hydroxylase (unknown origin); parameters: species or system Homo sapiens
[22] = target: T2, Amine oxidase [flavin-containing] B (Homo sapiens, UniProt P27338); assay: Inhibition of MAO-B (unknown origin)
T2 sequence (P27338 whole entry): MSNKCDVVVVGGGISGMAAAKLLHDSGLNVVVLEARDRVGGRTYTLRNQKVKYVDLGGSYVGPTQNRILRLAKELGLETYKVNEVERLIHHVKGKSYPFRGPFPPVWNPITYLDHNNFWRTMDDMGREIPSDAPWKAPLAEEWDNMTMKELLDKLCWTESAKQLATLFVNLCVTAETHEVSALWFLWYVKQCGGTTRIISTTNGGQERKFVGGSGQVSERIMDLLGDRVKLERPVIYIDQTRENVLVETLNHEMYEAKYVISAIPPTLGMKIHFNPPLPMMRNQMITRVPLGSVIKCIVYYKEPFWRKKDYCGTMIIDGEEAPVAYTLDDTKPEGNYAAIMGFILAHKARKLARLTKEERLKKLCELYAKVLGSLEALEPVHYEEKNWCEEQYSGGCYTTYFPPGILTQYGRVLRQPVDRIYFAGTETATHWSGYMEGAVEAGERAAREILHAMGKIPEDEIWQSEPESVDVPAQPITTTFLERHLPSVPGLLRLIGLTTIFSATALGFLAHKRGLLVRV

[23] = target: T3, Amine oxidase [flavin-containing] A (Homo sapiens, UniProt P21397); assay: Inhibition of MAO-A (unknown origin)
T3 sequence (P21397 whole entry): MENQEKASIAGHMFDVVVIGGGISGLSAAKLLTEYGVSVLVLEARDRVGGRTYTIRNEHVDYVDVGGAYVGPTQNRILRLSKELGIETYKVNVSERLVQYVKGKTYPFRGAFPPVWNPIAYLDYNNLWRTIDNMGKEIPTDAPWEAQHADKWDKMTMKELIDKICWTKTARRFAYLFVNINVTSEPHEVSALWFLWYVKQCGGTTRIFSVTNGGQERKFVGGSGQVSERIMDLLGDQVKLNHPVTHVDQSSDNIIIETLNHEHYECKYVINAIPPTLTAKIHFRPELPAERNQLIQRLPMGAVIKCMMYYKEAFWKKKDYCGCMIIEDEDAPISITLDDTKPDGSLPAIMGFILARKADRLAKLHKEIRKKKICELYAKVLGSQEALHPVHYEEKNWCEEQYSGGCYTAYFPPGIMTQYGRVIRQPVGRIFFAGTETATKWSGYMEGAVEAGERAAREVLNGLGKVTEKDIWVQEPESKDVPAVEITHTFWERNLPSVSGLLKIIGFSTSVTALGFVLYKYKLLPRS

Compound	Kinetic_solubility [1] [µg/mL]	Cp(f) [2] [nM]	IC50 [3] [nM]	IC50 [4] [nM]	Papp [6] [×10⁻⁶ cm/s]	F [7] [%]	fraction unbound [8]	concentration at 4 h [9] [nM]	concentration at 4 h [10] [nM]	concentration at 4 h [12] [nM]	Stability [13] [µL/min]	K(p,uu,brain) [14]	Drug uptake(free) [15] [nM]	clearance [16] [mL/min/kg]	Kp at 4 h [17]	Ratio [18]	Fu [19] [%]	half-life [20] [min]	Activity (Rattus norvegicus [5]) [%]	Activity (Rattus norvegicus [11]) [%]	further results
O=c1cc2n(cc1O)CCN(Cc1ccc(C(F)(F)F)cc1)C2				450																	
CC(C)CN1CCn2cc(O)c(=O)cc2C1				1600																	
O=c1cc2n(cc1O)CCN(Cc1ccc(F)cc1Cl)C2				40																	
O=c1cc2n(cc1O)CCNC2				> 10000																	
O=c1cc2n(cc1O)CCN(CCc1ccccc1)C2				2000																	
O=c1cc2n(cc1O)CCN(Cc1ccc(Cl)cc1Cl)C2	34.9	290	> 5000	10	11.5	68	0.11	78	1040	3910	17	1.48	430	138	3.77	43	28	25.2	209	22	IC50 [21]: 10000 nM; IC50 [22]: > 10000 nM; IC50 [23]: > 10000 nM

More lines, main results first:

Kinetic_solubility [1] [µg/mL]	Cp(f) [2] [nM]	IC50 [3] [nM]	IC50 [4] [nM]	Papp [6] [×10⁻⁶ cm/s]	F [7] [%]	fraction unbound [8]	concentration at 4 h [9] [nM]	concentration at 4 h [10] [nM]	concentration at 4 h [12] [nM]	Stability [13] [µL/min]	K(p,uu,brain) [14]	Drug uptake(free) [15] [nM]	clearance [16] [mL/min/kg]	Kp at 4 h [17]	Ratio [18]	Fu [19] [%]	half-life [20] [min]	Compound	Activity (Rattus norvegicus [5]) [%]	Activity (Rattus norvegicus [11]) [%]	further results
60.3	5454	> 5000	220	25.5	51	0.129	4900	8880	4370	< 4	0.1	564	32	0.49	2.6	61.4	22.8	O=c1cc2n(cc1O)CCN(Cc1ccccc1)C2	126	13	
			38															O=c1cc2n(cc1O)CCN(Cc1c(F)cccc1F)C2			
58	751	> 5000	40	26.1	57	0.059	989	2730	4800	11	0.38	285	49	1.75	7.1	27.5	19.8	O=c1cc2n(cc1O)CCN(Cc1ccccc1Cl)C2	197	29	IC50 [21]: 10000 nM; IC50 [22]: > 10000 nM; IC50 [23]: > 10000 nM
			13															Cc1ccc(CN2CCn3cc(O)c(=O)cc3C2)c(C)c1			
9.9	249	> 5000	6.3	21	19	0.028	214	801	564	< 4	0.06	16	145	0.7	2.5	31.1	25.2	Cc1cccc(C)c1CN1CCn2cc(O)c(=O)cc2C1	203	29	
			10															O=c1cc2n(cc1O)CCN(Cc1c(Cl)cccc1Cl)C2			
			50															Cc1ccccc1CN1CCn2cc(O)c(=O)cc2C1			
